Bioassay records as filed in PubChem BioAssay.
ERAP1 HTS inh = blocks human ERAP1 aminopeptidase activity; Q9NZ08; recombinant ERAP1, Leu-AMC fluorescence, 60 min; inhibition, % at 10.7 µM; actives 0.15% (n = 340,000);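 active = mean replicate inhibition of at least 30%, or all replicates individually reaching that 30% level; inactive = mean below 30% and not every replicate reaching it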;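 note: 0% = neutral control wells and 100% = L-leucinethiol positive control wells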
rRNA inh HTS = selective bacterial rRNA inhibition in E. coli; E. coli WT GFP vs humanized-ribosome RFP mutants, fluorescence, 24 h; hits give low values; DMSO median 0, no signal -100; GFP signal change (wild-type ribosome), % (concentration not given with the values); actives 1.6% (n = 350,000);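 active = significant combined selectivity score with lowered wild-type GFP, culture density cut under 30%, mutant RFP and density less affected; inactive = any of these conditions unmet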
E-selectin induc = E-selectin induction on HUVECs; P16581; HUVEC E-selectin immunofluorescence imaging; normalized: neutral wells 0, TNF-alpha wells 100; activation, % at 7.58 µM; actives 0.37% (n = 260,000); AID 686992;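 active = mean E-selectin-positive cell signal at least 10% of the positive control, reached in at least 60% of replicates, without over 20% cell loss; inconclusive = no rule given, readout overlaps actives, possibly toxicity-flagged; inactive = the rest, including those meeting only one limit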
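Assay system: HUVEC primary endothelial cells. Input: 3,000 HUVEC seeded per well. Doses: one compound dose added by pin transfer. Read-out basis: % PE-positive cells. Benchmarks: TNF-alpha high, DMSO low. Detection: immunofluorescence imaging. Buffer or medium: EGM-2, gelatin.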
SIRT5 inh = blocks human SIRT5 desuccinylation of peptide | inhibition, % at 15 µM | Purified SirT5, succinyl-peptide AMC, trypsin-coupled fluorescence | Q9NXA8 | actives 1.1% (n = 330,000) | AID 652115; in the data active = inhibition above about 15%; inconclusive = no clear call, values can overlap the other calls
S100A4 inh HTS = S100A4-myosin IIA interaction inhibition | S100A4/TAMRA-MyoIIA peptide fluorescence polarization | inhibition, % at 10.7 µM | actives 0.14% (n = 360,000) | AID 652163;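 active = mean inhibition of at least 70% across replicates, with every replicate also reaching that level; inconclusive = mean inhibition reaches 70% but some replicates fall short; inactive = mean inhibition below 70%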
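Compound dosing: one dose per compound; test system: human S100A4 monomer with TAMRA-labelled myosin IIA peptide; probe or stimulus: TAMRA-labelled myosin IIA heavy-chain peptide probe, 5 nM; medium: HEPES buffer with Ca2+, pH 7.2; schedule: 5 min incubation before reading; benchmarks: neutral control DMSO, positive control TFP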
MLL AF4-AF9 inh = inhibitors of human MLL-AF4/AF9 interaction; actives 0.47% (n = 350,000); AlphaScreen, biotin-AF4 peptide binding to FLAG-AF9; P42568; inhibition, % at 10 µM;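 active = every replicate reaching a set inhibition limit, whatever the replicate mean, cut at about 25% in these data; inconclusive = mean inhibition reaches that limit but some replicates miss it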;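 note: 0% = plate neutral control median and 100% = total signal loss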
HepG2 tox = kills or reduces viability of HepG2 cells. shares compounds with rRNA inh HTS. ATP luminescence, 72 h. activity change, negative = cytotoxicity, unspecified at 26 µM. 30 tested, under 10 active. AID 743480;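 active = compounds whose fitted half-maximal signal-loss concentration is at most twice their highest valid dose; inconclusive = flat curve with 30 to 70% signal loss, or poor fit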
AID977621 = wild-type E. coli growth inhibition versus H69 humanized strain – H69 mutant RFP, wild-type GFP, cherry-pick, dose response. shares compounds with rRNA inh HTS. fluorescence, 24 h. activity change, negative = inhibition at 50 µM. 1,900 tested, under 10 active;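 active = Wild-type ribosome reporter drop at least double the humanized mutant ribosome reporter drop, growth loss under a set limit; inconclusive = no clear call, values can overlap the other calls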;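 note: wild-type GFP and H69 mutant RFP strains grown together 50/50 in each well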
AID977628 = growth of wild-type and h24-humanized E. coli strains – h24 mutant RFP vs wild-type GFP, cherry-pick, dose response; shares compounds with rRNA inh HTS; E. coli WT GFP strain growth, fluorescence, 24 h; activity change, negative = inhibition at 50 µM; 1,900 tested, under 10 active; AID 977628;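 active = compound lowering the normal-ribosome reporter at least twice as much as the humanized-ribosome reporter, growth loss under a set limit; inconclusive = no clear call, values can overlap the other calls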;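 note: wild-type GFP and h24 humanized RFP strains co-cultured 1 to 1 per well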
* = called active by the depositor; ? = inconclusive; / = not tested or not shown. Shown are actives, neighbours in structure and some others; about 3.4% of the full set was active somewhere.

SMILES | ERAP1 HTS inh | rRNA inh HTS | E-selectin induc | SIRT5 inh | S100A4 inh HTS | MLL AF4-AF9 inh | AID977621 | AID977628 | others
Nc1nc(Nc2ccccc2F)nc(NCc2ccco2)c1[N+](=O)[O-] | 0 | -20* | 5 | 2 | -5 | -2 | ? | /
O=[N+]([O-])c1ccc2nc(-c3ccccc3[N+](=O)[O-])[nH]c2c1 | -3 | -28* | 0 | 1 | -3 | 0 | / | -12
COc1ccc(-c2cn3cc(Cl)ccc3n2)cc1OC | 6 | -27* | / | -1 | 5 | 6 | / | ?
CCN1C(=O)C(CC(=O)Nc2ccc(F)cc2)N(CCCN2CCN(c3ccc(F)cc3)CC2)C1=S (centres undefined) | -2 | -53* | 5 | -4 | -15 | 6 | -4.8 | ?
COc1ccc2c(c1)[nH]c1c(Cl)ncnc12 | 12 | -8 | / | 2 | -3 | -1 | / | /
Nc1nc2ccccc2n1CCOc1ccc(F)cc1 | -2 | -21* | / | 0 | 0 | 5 | -6.1 | -14
O=C(C[C@H]1C[C@@H]2c3cc(NS(=O)(=O)c4ccc(F)cc4)ccc3O[C@@H]2[C@@H](CO)O1)N1CCOCC1 | 2 | -1 | 0 | -4 | 0 | -1 | / | /
O=C(CCNC(=O)c1ccco1)Nc1cccc(Br)c1 | -4 | -20* | 3 | -2 | 34 | 0 | -20 | ?
Cc1ccc(S(=O)(=O)N(C)C[C@@H]2Oc3ccc(NS(=O)(=O)c4ccc(F)cc4)cc3CC(=O)N([C@H](C)CO)C[C@@H]2C)cc1 | 1 | 5 | 1 | 10 | -8 | 0 | / | /
C[C@@H]1CN([C@H](C)CO)S(=O)(=O)c2ccc(C#Cc3ccncc3)cc2O[C@H]1CN(C)C(=O)C1CC1 | -1 | -2 | -1 | 3 | 31 | -1 | / | /
C[C@@H]1CN([C@H](C)CO)C(=O)c2cc(NC(=O)Nc3ccc(C(F)(F)F)cc3)ccc2O[C@H]1CN(C)CC1CCCCC1 | -1 | 4 | 10 | 0 | -17 | 0 | / | /
COc1cccc(NC(=O)C(c2ccccc2)N2CCN(c3ccccn3)CC2)c1 (centres undefined) | 1 | -19* | 2 | -3 | -3 | -1 | -5.9 | -14
Cc1ccccc1NC(=O)c1ccccc1N(C)S(=O)(=O)c1ccccc1 | -5 | -19* | / | 2 | 6 | 14 | -21 | ?
COc1ccc(NC(=O)Nc2ccc3c(c2)CC(=O)N([C@@H](C)CO)C[C@@H](C)[C@H](CN(C)Cc2ccc(Oc4ccccc4)cc2)O3)cc1 | 1 | 1 | 0 | -3 | 3 | 2 | / | /
Cc1cccc(NC(=O)CN(C)S(=O)(=O)c2cccs2)c1 | -1 | -27* | / | -7 | -8 | -36 | -15 | ?
Cc1cccc(N2CCN(Cc3nc(-c4ccc(F)cc4F)oc3C)CC2)n1 | -2 | -34* | 0 | -2 | -2 | 7 | -12 | -19
O=C(Nc1ccc(OC(F)(F)F)cc1)Oc1ccccc1N1CCOCC1 | -3 | -47 | / | -1 | -2 | -1 | / | /
CC(C)NC(=O)N(C)C[C@H]1OCCCC[C@@H](C)Oc2ccc(NC(=O)c3ccccc3)cc2C(=O)N([C@@H](C)CO)C[C@H]1C | 1 | -20* | 0 | 2 | -7 | 1 | -0.74 | ?
CC(=O)Nc1cccc(OCCCOc2cccc([N+](=O)[O-])c2)c1 | 1 | -5.5* | 0 | / | 1 | 3 | -11 | -8.9
O=C(c1ccccc1)N1CCN(c2ccc([N+](=O)[O-])c(NCC3CCCO3)c2)CC1 (centres undefined) | -1 | -32* | 3 | 3 | 0 | 6 | -6.9 | -4.1
COc1ccc(-c2csc(N)n2)cc1F | -2 | -17* | 2 | 6 | -8 | 1 | -5.9 | -3.1
CC[C@@H](CCC=C(C)C)C(=O)N(Cc1ccccc1)c1ccccc1 | -1 | -2 | 0 | -5 | 0 | 2 | / | /
Cc1cc2nc(SCC(=O)O)nc(C)c2cc1C | -2 | -17* | / | -1 | -7 | -1 | -16 | /
CCc1cc2ccc(OC)cc2nc1SCC(=O)N1CCN(C(=O)c2ccco2)CC1 | 4 | -26* | / | -3 | -6 | 7 | -21 | /
Cc1cccc(OCCNc2ncccc2[N+](=O)[O-])c1 | -1 | -17* | -1 | / | 5 | 16 | ? | /
SMILES | ERAP1 HTS inh | rRNA inh HTS | E-selectin induc | SIRT5 inh | S100A4 inh HTS | MLL AF4-AF9 inh | AID977621 | AID977628 | others
COc1cc2ccccc2cc1C(=O)NC1CCC(C)CC1 (centres undefined) | 1 | 0 | 0 | -1 | -4 | -3 | / | /
COc1ccc(CNC(=O)Cc2cn(C)c3ccccc23)c(OC)c1 | -8 | -24* | 0 | -3 | -2 | 1 | -1.1 | -6.3
CC(C)NC(=O)N(C)C[C@@H]1Oc2c(cccc2N(C)C)C(=O)N(C)C[C@@H]1C | / | -4 | / | / | / | / | / | /
CC(C)c1ccc(NC(=O)CSc2n[nH]c(=O)n2Cc2ccco2)cc1 | 0 | 4 | 2 | 2 | 3 | 0 | / | /
CCN(C[C@H]1[C@H](c2ccccc2)[C@@H](CO)N1C(C)=O)C(=O)c1cccc(F)c1 | 0 | -1 | 0 | / | -27 | 0 | / | /
CCCN1CCN(C(=O)c2ccc(Sc3ccc(C)cc3)c(NC(C)=O)c2)CC1 | 2 | -13* | / | 3 | -2 | 13 | -22 | -3.8
O=C(Cn1c(CO)nc2ccccc21)NCCc1ccc(F)cc1 | / | -19* | 0 | -6 | 3 | -1 | ? | /
COc1cc(/C=C(/C(=O)O)c2ccc(-c3ccccc3)cc2)cc(OC)c1OC | 9 | -9 | 1 | 2 | -3 | 1 | / | /
CCC(C)c1ccccc1NC(=O)c1cccc(-n2cnnn2)c1 (centres undefined) | -2 | -21* | 0 | -5 | -9 | -1 | -15 | -11
COc1cccc(Cn2cccc(NC(=O)Nc3cccc(C#N)c3)c2=O)c1 | 6 | 3 | 0 | -4 | 2 | -2 | / | /
O=C(c1ccc(N2CCCCC2)c([N+](=O)[O-])c1)N1CCN(c2ccccn2)CC1 | 2 | -21* | 0 | -6 | 2 | 0 | / | ?
Cc1cc(C)c(OCCNC(=O)c2ccccc2Sc2ccccc2C#N)c(C)c1 | 5 | -25* | 2 | -6 | 3 | -1 | / | / | HepG2 tox=21
C[C@@H]1CCCCO[C@@H](CN(C)C(=O)C2CCCCC2)[C@@H](C)CN([C@H](C)CO)C(=O)c2cc(NC(=O)Nc3ccc(F)cc3)ccc2O1 | 2 | 2 | 0 | 1 | 2 | 0 | / | /
C[C@@H]1CCCCO[C@@H](CN(C)C(=O)CCC(F)(F)F)[C@@H](C)CN([C@H](C)CO)C(=O)c2cc(NC(=O)C3CCCCC3)ccc2O1 | -1 | 4 | 0 | -2 | 8 | -3 | / | /
